# Measurements published in ChEMBL document CHEMBL4393724, “Betulin-1,4-quinone hybrids: Synthesis, anticancer activity and molecular docking study with NQO1 enzyme” (Eur J Med Chem, 2019).
# Calls of active or inactive are those of the source. No cut-off for these calls is given here.
# How the values were obtained:
# MCF7 [1] = test: Antiproliferative activity against human MCF7 cells assessed as reduction in cell viability incubated for 72 hrs by WST1 assay; assay type: functional, cell-based; conditions: Homo sapiens, MCF7, 72 h; read-out: IC50
# How it was run: (§1)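 Cells held at 37 °C under 5% CO2 and seeded at 5 × 10^4 cells/well in DMEM with 10% FCS plus streptomycin and penicillin. Compounds were dissolved in DMSO and exposed for 72 h. WST-1 formazan was read at 450 nm. IC50 was derived from the mean ± SD of at least three independent experiments run in triplicate. Cisplatin served as reference.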
# [2] = target: NAD(P)H dehydrogenase [quinone] 1 (Homo sapiens) (UniProt P15559); test: Inhibition of NQO1 in human MCF7 cells assessed as decrease in histone H3 expression at 0.5 times of IC50 incubated for 24 hrs by RT-PCR; assay type: cell-based
# How it was run: (§2)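 Cultured cells were exposed for 24 h to compound at half its IC50. Transcription of H3, TP53, CDKN1A, BAX and BCL-2 was quantified by real-time RT-qPCR with SYBR Green as mRNA copy numbers and compared with untreated control. The BAX/BCL-2 ratio was calculated from the mRNA copies.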
# [3] = target: NAD(P)H dehydrogenase [quinone] 1 (Homo sapiens) (UniProt P15559); test: Inhibition of NQO1 in human C32 cells assessed as decrease in Bcl2 expression at 0.5 times of IC50 incubated for 24 hrs by RT-PCR; assay type: cell-based; how it was run: as §2
# [4] = target: NAD(P)H dehydrogenase [quinone] 1 (Homo sapiens) (UniProt P15559); test: Inhibition of NQO1 in human MCF7 cells assessed as increase in CDKN1A expression at 0.5 times of IC50 incubated for 24 hrs by RT-PCR; assay type: cell-based; how it was run: as §2
# [5] = target: NAD(P)H dehydrogenase [quinone] 1 (Homo sapiens) (UniProt P15559); test: Inhibition of NQO1 in human A549 cells assessed as increase in BAX expression at 0.5 times of IC50 incubated for 24 hrs by RT-PCR; assay type: cell-based; how it was run: as §2
# [6] = target: NAD(P)H dehydrogenase [quinone] 1 (Homo sapiens) (UniProt P15559); test: Inhibition of NQO1 in human C32 cells assessed as increase in CDKN1A expression at 0.5 times of IC50 incubated for 24 hrs by RT-PCR; assay type: cell-based; how it was run: as §2
# [7] = target: NAD(P)H dehydrogenase [quinone] 1 (Homo sapiens) (UniProt P15559); test: Inhibition of NQO1 in human C32 cells assessed as increase in TP53 expression at 0.5 times of IC50 incubated for 24 hrs by RT-PCR; assay type: cell-based; how it was run: as §2
# [8] = target: NAD(P)H dehydrogenase [quinone] 1 (Homo sapiens) (UniProt P15559); test: Inhibition of NQO1 in human C32 cells assessed as increase in BAX expression at 0.5 times of IC50 incubated for 24 hrs by RT-PCR; assay type: cell-based; how it was run: as §2
# COLO-829 = test: Antiproliferative activity against human COLO829 cells assessed as reduction in cell viability incubated for 72 hrs by WST1 assay; assay type: functional, cell-based; conditions: Homo sapiens, COLO-829, 72 h; read-out: IC50
# [9] = target: NAD(P)H dehydrogenase [quinone] 1 (Homo sapiens) (UniProt P15559); test: Inhibition of NQO1 in human MCF7 cells assessed as increase in TP53 expression at 0.5 times of IC50 incubated for 24 hrs by RT-PCR; assay type: cell-based; how it was run: as §2
# C32 [10] = test: Induction of apoptosis in human C32 cells assessed as increase in BAX/Bcl2 expression at 0.5 times of IC50 incubated for 24 hrs by RT-PCR relative to control; assay type: functional; how it was run: as §2
# [11] = target: NAD(P)H dehydrogenase [quinone] 1 (Homo sapiens) (UniProt P15559); test: Inhibition of NQO1 in human MCF7 cells assessed as effect on Bcl2 expression at 0.5 times of IC50 incubated for 24 hrs by RT-PCR; assay type: cell-based; how it was run: as §2
# MCF7 [12] = test: Induction of apoptosis in human MCF7 cells assessed as increase in BAX/Bcl2 expression at 0.5 times of IC50 incubated for 24 hrs by RT-PCR; assay type: functional, cell-based; how it was run: as §2
# A549 [13] = test: Induction of apoptosis in human A549 cells assessed as increase in BAX/Bcl2 expression at 0.5 times of IC50 incubated for 24 hrs by RT-PCR; assay type: functional, cell-based; how it was run: as §2
# [14] = target: NAD(P)H dehydrogenase [quinone] 1 (Homo sapiens) (UniProt P15559); test: Inhibition of NQO1 in human A549 cells assessed as decrease in Bcl2 expression at 0.5 times of IC50 incubated for 24 hrs by RT-PCR; assay type: cell-based; how it was run: as §2
# [15] = target: NAD(P)H dehydrogenase [quinone] 1 (Homo sapiens) (UniProt P15559); test: Inhibition of NQO1 in human C32 cells assessed as decrease in histone H3 expression at 0.5 times of IC50 incubated for 24 hrs by RT-PCR; assay type: cell-based; how it was run: as §2
# [16] = target: NAD(P)H dehydrogenase [quinone] 1 (Homo sapiens) (UniProt P15559); test: Inhibition of NQO1 in human A549 cells assessed as increase in TP53 expression at 0.5 times of IC50 incubated for 24 hrs by RT-PCR; assay type: cell-based; how it was run: as §2
# T47D = test: Antiproliferative activity against human T47D cells assessed as reduction in cell viability incubated for 72 hrs by WST1 assay; assay type: functional, cell-based; conditions: Homo sapiens, T47D, 72 h; read-out: IC50
# MDA-MB-231 = test: Antiproliferative activity against human MDA-MB-231 cells assessed as reduction in cell viability incubated for 72 hrs by WST1 assay; assay type: functional, cell-based
# C32 [17] = test: Antiproliferative activity against human C32 cells assessed as reduction in cell viability incubated for 72 hrs by WST1 assay; assay type: functional, cell-based; conditions: Homo sapiens, C32, 72 h; read-out: IC50; how it was run: as §1
# [18] = target: NAD(P)H dehydrogenase [quinone] 1 (Homo sapiens) (UniProt P15559); test: Inhibition of NQO1 in human MCF7 cells assessed as increase in BAX expression at 0.5 times of IC50 incubated for 24 hrs by RT-PCR; assay type: cell-based; how it was run: as §2
# [19] = target: NAD(P)H dehydrogenase [quinone] 1 (Homo sapiens) (UniProt P15559); test: Inhibition of NQO1 in human A549 cells assessed as increase in CDKN1A expression at 0.5 times of IC50 incubated for 24 hrs by RT-PCR; assay type: cell-based; how it was run: as §2
# SNB-19 = test: Antiproliferative activity against human SNB19 cells assessed as reduction in cell viability incubated for 72 hrs by WST1 assay; assay type: functional, cell-based
# [20] = target: NAD(P)H dehydrogenase [quinone] 1 (Homo sapiens) (UniProt P15559); test: Inhibition of NQO1 in human A549 cells assessed as decrease in of histone H3 expression at 0.5 times of IC50 incubated for 24 hrs by RT-PCR; assay type: cell-based; how it was run: as §2
# A549 [21] = test: Antiproliferative activity against human A549 cells assessed as reduction in cell viability incubated for 72 hrs by WST1 assay; assay type: functional, cell-based; conditions: Homo sapiens, A549, 72 h; read-out: IC50; how it was run: as §1
# [22] = target: NAD(P)H dehydrogenase [quinone] 1 (Homo sapiens) (UniProt P15559); test: Inhibition of NQO1 in human C32 cells assessed as effect on Bcl2 expression at 0.5 times of IC50 incubated for 24 hrs by RT-PCR; assay type: cell-based; how it was run: as §2
# [23] = target: NAD(P)H dehydrogenase [quinone] 1 (Homo sapiens) (UniProt P15559); test: Inhibition of NQO1 in human A549 cells assessed as effect on Bcl2 expression at 0.5 times of IC50 incubated for 24 hrs by RT-PCR; assay type: cell-based; how it was run: as §2
# [24] = Homo sapiens, MDA-MB-231, 72 h, read-out: IC50
# [25] = Homo sapiens, SNB-19, 72 h, read-out: IC50
# Chain of NAD(P)H dehydrogenase [quinone] 1 (Homo sapiens) (P15559 whole entry): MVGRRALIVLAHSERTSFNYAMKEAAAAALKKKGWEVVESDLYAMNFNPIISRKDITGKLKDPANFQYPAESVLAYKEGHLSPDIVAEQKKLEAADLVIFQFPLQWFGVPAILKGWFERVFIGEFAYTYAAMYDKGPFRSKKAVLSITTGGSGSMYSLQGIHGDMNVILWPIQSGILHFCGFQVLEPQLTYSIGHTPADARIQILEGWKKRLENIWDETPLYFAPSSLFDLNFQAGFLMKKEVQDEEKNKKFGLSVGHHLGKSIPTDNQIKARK
Compound,IC50 (MCF7 [1]) [µM],Activity [2],Activity [4],Activity [5],Activity [6],Activity [7],Activity [8],IC50 (COLO-829) [µM],Activity [9],Ratio (C32 [10]),Activity [11],Activity (MCF7 [12]),Activity (A549 [13]),Activity [15],Activity [16],IC50 (T47D) [µM],IC50 (C32 [17]) [µM],Activity [18],Activity [19],Activity [20],other results
C=C(C)[C@@H]1CC[C@]2(COC(C)=O)CC[C@]3(C)[C@H](CC[C@@H]4[C@@]5(C)CC[C@H](OC6=C(Cl)C(=O)c7ccc(C)nc7C6=O)C(C)(C)[C@@H]5CC[C@]43C)[C@@H]12,1.58,Active,Active,Active,Active,Active,Active,4.68,Active,4 - 5,inactive,Active,Active,Active,Active,11.3,6.52,Active,Active,Active,Activity [3]: Active; Activity [14]: Active; IC50 (MDA-MB-231; [24]): 0.9 µM; IC50 (SNB-19; snb-19): Not Active; IC50 (A549 [21]): 0.59 µM
C=C(C)[C@@H]1CC[C@]2(COC(C)=O)CC[C@]3(C)[C@H](CC[C@@H]4[C@@]5(C)CC[C@H](OC6=C(Cl)C(=O)c7ccccc7C6=O)C(C)(C)[C@@H]5CC[C@]43C)[C@@H]12,8.72,Active,Active,Active,Active,Active,Active,0.13,Active,4 - 5,inactive,Active,Active,Active,Active,12.3,1.72,Active,Active,Active,Activity [22]: inactive; Activity [23]: inactive; IC50 (MDA-MB-231; mda-mb-231): Not Active; IC50 (SNB-19; [25]): 7.54 µM; IC50 (A549 [21]): 0.77 µM
C#CC(=O)OC[C@]12CC[C@@H](C(=C)C)[C@@H]1[C@H]1CC[C@@H]3[C@@]4(C)CC[C@H](OC5=C(Cl)C(=O)c6cccnc6C5=O)C(C)(C)[C@@H]4CC[C@@]3(C)[C@]1(C)CC2,14.2,Active,Active,Active,Active,Active,Active,6.67,Active,4 - 5,inactive,Active,Active,Active,Active,99.4,1.27,Active,Active,Active,Activity [22]: inactive; Activity [23]: inactive; IC50 (MDA-MB-231; [24]): 2.43 µM; IC50 (SNB-19; [25]): 42 µM; IC50 (A549 [21]): 0.45 µM
